Experimental data taken from ChEMBL document CHEMBL1149292, “A rational utilization of high-throughput screening affords selective, orally bioavailable 1-benzyl-3-carboxyazetidine sphingosine-1-phosphate-1 receptor agonists” (J Med Chem, 2004).
Active and inactive are the calls of the source. The calls are words filed in the database; no cut-off is given here.

Key:
[1] = molecular target: T1, Sphingosine 1-phosphate receptor 1 (Homo sapiens, UniProt P21453); assay: Displacement of [33P]sphingosine 1 phosphate from human S1P1 receptor expressed in CHO cells; assay type: cell-based
[2] = molecular target: Sphingosine 1-phosphate receptor 3 (Homo sapiens, UniProt Q99500); assay: Displacement of [33P]sphingosine 1 phosphate from human S1P3 receptor expressed in CHO cells; assay type: cell-based
[3] = molecular target: Sphingosine 1-phosphate receptor 5 (Homo sapiens, UniProt Q9H228); assay: Displacement of [33P]sphingosine 1 phosphate from human S1P5 receptor expressed in CHO cells; assay type: cell-based
Summary of the method: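 Competition binding with [33P]-labeled S1P on membranes of CHO cells stably expressing each human S1P receptor. Values are the mean of n = 3 determinations.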

[4] = molecular target: T1, Sphingosine 1-phosphate receptor 1; assay: Activity at human S1P1 receptor expressed in CHO cells by [35S]GTPgammaS binding assay; assay type: functional, cell-based
Summary of the method: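 Agonism measured as ligand-induced [35S]-GTPγS binding to membranes of CHO cells stably expressing the human S1P receptor.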

[5] = tested on: Rattus norvegicus; assay: Decrease in peripheral blood lymphocyte counts in Lewis rat at 1 mg/kg, po after 24 hrs; assay type: functional
Summary of the method: (§1)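 Rat oral dose-titration at 1–30 mpk po. Peripheral blood lymphocyte counts and plasma compound concentrations determined 24 h postdose.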

[6] = tested on: Rattus norvegicus; assay: Decrease in peripheral blood lymphocyte counts in Lewis rat at 3 mg/kg, po after 24 hrs; assay type: functional; summary of the method: as §1
[7] = tested on: Rattus norvegicus; assay: Decrease in peripheral blood lymphocyte counts in Lewis rat at 10 mg/kg, po after 24 hrs; assay type: functional; summary of the method: as §1
[8] = tested on: Rattus norvegicus; assay: Decrease in peripheral blood lymphocytes in Lewis rat at 1 mg/kg, po after 24 hrs relative to control; assay type: functional; set-up: scale not given: the % may be the effect or the level left; summary of the method: as §1
[9] = tested on: Rattus norvegicus; assay: Decrease in peripheral blood lymphocytes in Lewis rat at 3 mg/kg, po after 24 relative to hrs control; assay type: functional; set-up: scale not given: the % may be the effect or the level left; summary of the method: as §1
[10] = Half life in rat at 2 mg/kg, po and 1 mg/kg, iv; assay type: ADME, organism-based; conditions: in vivo
Summary of the method: (§2)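 Rat PK at 2.0 mpk po and 1.0 mpk iv. Plasma compound levels measured.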

[11] = Plasma concentration in femoral artery cannulated Lewis rat at 3 mg/kg, po after 48 hrs; assay type: ADME, organism-based; set-up: dose 3 mg/kg, route oral
Summary of the method: (§3)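 Femoral artery cannulated Lewis rats (n = 3) got a single 3 mpk oral dose. Compound plasma concentration (nM) was measured serially over time up to 72 h postdose. Peripheral blood lymphocyte counts were taken in parallel at the same time points. The same animals were later given a second 3 mpk oral dose.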

[12] = Plasma concentration in femoral artery cannulated Lewis rat at 3 mg/kg, po after 56 hrs; assay type: ADME, organism-based; set-up: dose 3 mg/kg, route oral; summary of the method: as §3
[13] = tested on: Rattus norvegicus; assay: Decrease in peripheral blood lymphocyte counts in femoral artery cannulated Lewis rat at 3 mg/kg, po after 0.5 hrs; assay type: functional
Summary of the method: (§4)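 Femoral artery cannulated Lewis rats (n = 3) given a single 3 mpk oral dose. PBL counts and plasma compound concentration sampled over time up to 72 h postdose. A repeat 3 mpk po challenge was given to the same animals.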

[14] = tested on: Rattus norvegicus; assay: Decrease in peripheral blood lymphocyte counts in femoral artery cannulated Lewis rat at 3 mg/kg, po after 2 hrs; assay type: functional; summary of the method: as §4
[15] = tested on: Rattus norvegicus; assay: Decrease in peripheral blood lymphocyte counts in femoral artery cannulated Lewis rat at 3 mg/kg, po after 4 hrs; assay type: functional; summary of the method: as §4
[16] = tested on: Rattus norvegicus; assay: Decrease in peripheral blood lymphocyte counts in femoral artery cannulated Lewis rat at 3 mg/kg, po after 6 hrs; assay type: functional; summary of the method: as §4
[17] = tested on: Rattus norvegicus; assay: Decrease in peripheral blood lymphocyte counts in femoral artery cannulated Lewis rat at 3 mg/kg, po after 8 hrs; assay type: functional; summary of the method: as §4
[18] = tested on: Rattus norvegicus; assay: Decrease in peripheral blood lymphocyte counts in femoral artery cannulated Lewis rat at 3 mg/kg, po after 12 hrs; assay type: functional; summary of the method: as §4
[19] = tested on: Rattus norvegicus; assay: Decrease in peripheral blood lymphocyte counts in femoral artery cannulated Lewis rat at 3 mg/kg, po after 16 hrs; assay type: functional; summary of the method: as §4
[20] = tested on: Rattus norvegicus; assay: Decrease in peripheral blood lymphocyte counts in femoral artery cannulated Lewis rat at 3 mg/kg, po after 20 hrs; assay type: functional; summary of the method: as §4
[21] = tested on: Rattus norvegicus; assay: Decrease in peripheral blood lymphocyte counts in femoral artery cannulated Lewis rat at 3 mg/kg, po after 24 hrs; assay type: functional; summary of the method: as §4
[22] = tested on: Rattus norvegicus; assay: Decrease in peripheral blood lymphocyte counts in femoral artery cannulated Lewis rat at 3 mg/kg, po after 32 hrs; assay type: functional; summary of the method: as §4
[23] = tested on: Rattus norvegicus; assay: Decrease in peripheral blood lymphocyte counts in femoral artery cannulated Lewis rat at 3 mg/kg, po after 48 hrs; assay type: functional; summary of the method: as §4
[24] = tested on: Rattus norvegicus; assay: Decrease in peripheral blood lymphocyte counts in femoral artery cannulated Lewis rat at 3 mg/kg, po after 56 hrs; assay type: functional; summary of the method: as §4
[25] = tested on: Rattus norvegicus; assay: Decrease in peripheral blood lymphocytes in Lewis rat at 30 mg/kg, po after 24 hrs relative to control; assay type: functional; set-up: scale not given: the % may be the effect or the level left; summary of the method: as §1
[26] = Plasma clearance in rat at 2 mg/kg, po and 1 mg/kg, iv; assay type: ADME, organism-based; summary of the method: as §2
[27] = Cmax in rat at 2 mg/kg, po and 1 mg/kg, iv; assay type: ADME, organism-based; conditions: in vivo; summary of the method: as §2
[28] = tested on: Canis familiaris; assay: Cmax in Beagle dog at 1 mg/kg, po and 0.5 mg/kg, iv; assay type: ADME, organism-based, Canis lupus familiaris; conditions: in vivo
Summary of the method: (§5)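 Single-dose PK at 1.0 mpk po and 0.5 mpk iv. Plasma compound levels measured.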

[29] = Bioavailability in Beagle dog at 1 mg/kg, po and 0.5 mg/kg, iv; assay type: ADME, organism-based, Canis lupus familiaris; conditions: in vivo; summary of the method: as §5
[30] = Volume of distribution at steady state in rhesus monkey at 1 mg/kg, po and 0.5 mg/kg, iv; assay type: ADME, organism-based, Macaca mulatta; conditions: in vivo, read-out: Vdss
[31] = Cmax in rhesus monkey at 1 mg/kg, po and 0.5 mg/kg, iv; assay type: ADME, organism-based, Macaca mulatta; conditions: in vivo; summary of the method: as §5
[32] = tested on: Rhesus monkey; assay: Maximal decrease in peripheral blood lymphocyte in rhesus monkey at 1 mg/kg, po after 24 hrs; assay type: functional, organism-based; set-up: dose 1 mg/kg; conditions: Macaca mulatta
Summary of the method: (§6)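 Complete blood counts run alongside plasma concentrations after a single 1.0 mpk oral dose in beagle dog or rhesus monkey. Lymphocyte counts followed over time, with PBL lowering assessed at 24 h postdose.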

[33] = tested on: Canis familiaris; assay: Maximal decrease in peripheral blood lymphocyte in Beagle dog at 1 mg/kg, po after 24 hrs; assay type: functional, organism-based; set-up: dose 1 mg/kg; conditions: Canis lupus familiaris; summary of the method: as §6
[34] = Plasma concentration in Lewis rat at 1 mg/kg, po after 24 hrs; assay type: ADME, organism-based; set-up: dose 1 mg/kg, route oral; summary of the method: as §1
[35] = Plasma concentration in Lewis rat at 3 mg/kg, po after 24 hrs; assay type: ADME, organism-based; set-up: dose 3 mg/kg, route oral; summary of the method: as §1
[36] = Plasma concentration in Lewis rat at 30 mg/kg, po after 24 hrs; assay type: ADME, organism-based; set-up: dose 30 mg/kg, route oral; summary of the method: as §1
[37] = tested on: Rattus norvegicus; assay: Decrease in peripheral blood lymphocyte counts in femoral artery cannulated Lewis rat at 3 mg/kg, po after 72 hrs; assay type: functional; summary of the method: as §4
[38] = Plasma concentration in femoral artery cannulated Lewis rat at 3 mg/kg, po after 0.5 hrs; assay type: ADME, organism-based; set-up: dose 3 mg/kg, route oral; summary of the method: as §4
[39] = Plasma concentration in femoral artery cannulated Lewis rat at 3 mg/kg, po after 1 hr; assay type: ADME, organism-based; set-up: dose 3 mg/kg, route oral; summary of the method: as §3
[40] = Plasma concentration in femoral artery cannulated Lewis rat at 3 mg/kg, po after 2 hrs; assay type: ADME, organism-based; set-up: dose 3 mg/kg, route oral; summary of the method: as §3
[41] = Plasma concentration in femoral artery cannulated Lewis rat at 3 mg/kg, po after 6 hrs; assay type: ADME, organism-based; set-up: dose 3 mg/kg, route oral; summary of the method: as §3
[42] = Plasma concentration in femoral artery cannulated Lewis rat at 3 mg/kg, po after 12 hrs; assay type: ADME, organism-based; set-up: dose 3 mg/kg, route oral; summary of the method: as §3
[43] = Plasma concentration in femoral artery cannulated Lewis rat at 3 mg/kg, po after 16 hrs; assay type: ADME, organism-based; set-up: dose 3 mg/kg, route oral; summary of the method: as §3
[44] = Plasma concentration in femoral artery cannulated Lewis rat at 3 mg/kg, po after 20 hrs; assay type: ADME, organism-based; set-up: dose 3 mg/kg, route oral; summary of the method: as §3
[45] = Plasma concentration in femoral artery cannulated Lewis rat at 3 mg/kg, po after 24 hrs; assay type: ADME, organism-based; set-up: dose 3 mg/kg, route oral; summary of the method: as §3
[46] = Half life in rhesus monkey at 1 mg/kg, po and 0.5 mg/kg, iv; conditions: in vivo

T1 sequence (P21453 whole entry): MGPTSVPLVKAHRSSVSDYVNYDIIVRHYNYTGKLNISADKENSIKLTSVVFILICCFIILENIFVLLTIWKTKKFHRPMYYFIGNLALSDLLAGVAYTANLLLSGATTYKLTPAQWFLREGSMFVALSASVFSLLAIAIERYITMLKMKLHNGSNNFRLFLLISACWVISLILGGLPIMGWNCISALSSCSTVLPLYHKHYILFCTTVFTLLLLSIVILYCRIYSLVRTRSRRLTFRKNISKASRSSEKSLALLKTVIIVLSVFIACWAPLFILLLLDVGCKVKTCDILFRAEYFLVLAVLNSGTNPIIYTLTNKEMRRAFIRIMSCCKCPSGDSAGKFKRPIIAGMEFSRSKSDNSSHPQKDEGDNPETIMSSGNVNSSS
Chain of Sphingosine 1-phosphate receptor 3 (Q99500 whole entry): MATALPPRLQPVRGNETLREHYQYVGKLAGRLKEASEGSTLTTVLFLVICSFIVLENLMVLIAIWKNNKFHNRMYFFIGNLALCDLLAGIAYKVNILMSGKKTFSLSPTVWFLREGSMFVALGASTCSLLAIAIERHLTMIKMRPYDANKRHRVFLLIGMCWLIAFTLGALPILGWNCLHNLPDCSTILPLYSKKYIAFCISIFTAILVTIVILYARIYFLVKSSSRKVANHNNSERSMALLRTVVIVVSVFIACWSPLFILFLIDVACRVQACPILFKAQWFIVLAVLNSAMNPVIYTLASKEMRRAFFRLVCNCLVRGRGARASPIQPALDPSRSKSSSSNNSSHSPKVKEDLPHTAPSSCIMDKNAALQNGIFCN
Chain of Sphingosine 1-phosphate receptor 5 (Q9H228 whole entry): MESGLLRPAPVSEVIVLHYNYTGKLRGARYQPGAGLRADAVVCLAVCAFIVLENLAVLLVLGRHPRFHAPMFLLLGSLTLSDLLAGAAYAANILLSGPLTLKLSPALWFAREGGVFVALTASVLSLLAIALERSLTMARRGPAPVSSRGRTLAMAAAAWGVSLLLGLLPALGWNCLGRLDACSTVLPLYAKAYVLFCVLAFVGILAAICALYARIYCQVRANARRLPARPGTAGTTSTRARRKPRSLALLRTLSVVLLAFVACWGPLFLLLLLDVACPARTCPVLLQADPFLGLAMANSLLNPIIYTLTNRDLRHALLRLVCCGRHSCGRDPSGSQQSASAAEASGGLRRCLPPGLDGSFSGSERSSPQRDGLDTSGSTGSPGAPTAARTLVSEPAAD

IC50 [1]: 1.2 nM (antagonist)
IC50 [2]: 530 nM (antagonist)
IC50 [3]: 23 nM (antagonist)
EC50 [4]: 0.5 nM (agonist)
half-life [10]: 6.7 h
concentration at 48 h [11]: 13 nM
concentration at 56 h [12]: 10 nM
clearance [26]: 12.3 mL/min/kg
Cmax [27]: 300 nM
Cmax [28]: 1300 nM
bioavailability [29]: 66%
Vd [30]: 1.4 L/kg
Cmax [31]: 1800 nM
concentration at 24 h [34]: 22 nM
concentration at 24 h [35]: 95 nM
concentration at 24 h [36]: 1400 nM
concentration at 0.5 h [38]: 200 nM
concentration at 1 h [39]: 270 nM
concentration at 2 h [40]: 310 nM
concentration at 6 h [41]: 380 nM
concentration at 12 h [42]: 280 nM
concentration at 16 h [43]: 170 nM
concentration at 20 h [44]: 150 nM
concentration at 24 h [45]: 120 nM
half-life [46]: 12.5 h
SMILES: O=C(O)C1CN(Cc2ccc(OCc3cc(-c4ccccc4)c(C(F)(F)F)s3)cc2)C1
Activity [5]: 2230 µL⁻¹
Activity [6]: 1530 µL⁻¹
Activity [7]: 1530 µL⁻¹
Activity [8]: 68%
Activity [9]: 78%
Activity [13]: 4200 µL⁻¹
Activity [14]: 1770 µL⁻¹
Activity [15]: 1130 µL⁻¹
Activity [16]: 1330 µL⁻¹
Activity [17]: 1470 µL⁻¹
Activity [18]: 1530 µL⁻¹
Activity [19]: 1600 µL⁻¹
Activity [20]: 1530 µL⁻¹
Activity [21]: 1570 µL⁻¹
Activity [22]: 1800 µL⁻¹
Activity [23]: 4000 µL⁻¹
Activity [24]: 4270 µL⁻¹
Activity [25]: 79%
Activity [32]: Active
Activity [33]: Active
Activity [37]: 7000 µL⁻¹
